ChEMBL document CHEMBL6134796, “Development and Evaluation of Indole-Based Phospholipase D Inhibitors for Lung Cancer Immunotherapy” (J Med Chem, 2025)
Activity calls are given as the source filed them. No cut-off for these calls is given here.

Legend:
[1] = tested on: Lewis lung carcinoma cell line; assay: Antitumor activity against mouse Lewis lung carcinoma cell line allografted in male C57BL/6 mouse model assessed as reduction in […] expression at 10 mg/kg, po measured every other day for 3 weeks by IHC analysis
[2] = tested on: HCT-116; assay: Residual PLD activity in human HCT-116 cells at 10 uM measured after 1 hr by amplex red phospholipase D assay as % of control
[3] = tested on: Lewis lung carcinoma cell line; assay: Antitumor activity against mouse Lewis lung carcinoma cell line allografted in […] male C57BL/6 mouse model assessed as increase in cell apoptosis at 10 mg/kg, po measured every other day for 3 weeks; assay type: functional, organism-based
[4] = target: T1, Phospholipase D1 (Mus musculus) (UniProt Q9Z280); assay: In vivo inhibition of PLD1 in male C57BL/6 mouse allografted with mouse Lewis lung carcinoma cell line assessed as reduction in CD47 expression at 10 mg/kg, po by immunofluorescence analysis; assay type: functional, organism-based
T1 sequence (whole entry): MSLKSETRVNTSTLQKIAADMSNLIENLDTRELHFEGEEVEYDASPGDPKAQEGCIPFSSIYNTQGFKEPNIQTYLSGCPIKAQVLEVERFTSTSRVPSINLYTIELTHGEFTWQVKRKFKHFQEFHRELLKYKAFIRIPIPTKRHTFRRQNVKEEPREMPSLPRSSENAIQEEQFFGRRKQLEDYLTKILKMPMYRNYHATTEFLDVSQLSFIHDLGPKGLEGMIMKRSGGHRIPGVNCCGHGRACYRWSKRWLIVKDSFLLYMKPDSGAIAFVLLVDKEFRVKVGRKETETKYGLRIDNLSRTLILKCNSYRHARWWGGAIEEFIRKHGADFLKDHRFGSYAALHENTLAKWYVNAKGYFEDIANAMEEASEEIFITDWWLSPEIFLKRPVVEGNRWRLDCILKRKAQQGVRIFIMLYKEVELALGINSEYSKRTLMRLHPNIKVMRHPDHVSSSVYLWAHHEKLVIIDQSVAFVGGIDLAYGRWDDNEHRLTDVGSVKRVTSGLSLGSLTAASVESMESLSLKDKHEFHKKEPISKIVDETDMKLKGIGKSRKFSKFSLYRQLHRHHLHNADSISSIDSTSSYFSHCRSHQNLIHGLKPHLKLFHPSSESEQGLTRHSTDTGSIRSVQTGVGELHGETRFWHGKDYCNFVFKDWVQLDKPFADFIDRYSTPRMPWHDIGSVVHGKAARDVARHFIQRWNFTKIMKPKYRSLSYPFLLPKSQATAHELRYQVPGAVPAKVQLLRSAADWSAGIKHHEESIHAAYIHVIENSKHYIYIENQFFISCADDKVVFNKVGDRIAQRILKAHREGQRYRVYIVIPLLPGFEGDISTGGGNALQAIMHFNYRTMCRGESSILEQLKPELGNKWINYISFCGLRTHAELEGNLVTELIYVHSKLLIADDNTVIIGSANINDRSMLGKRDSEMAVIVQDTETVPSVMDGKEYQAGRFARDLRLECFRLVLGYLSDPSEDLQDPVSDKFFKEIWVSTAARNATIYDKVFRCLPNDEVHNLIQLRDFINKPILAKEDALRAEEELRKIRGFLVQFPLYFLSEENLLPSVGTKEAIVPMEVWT

[5] = tested on: Lewis lung carcinoma cell line; assay: Antitumor activity against mouse Lewis lung carcinoma cell line allografted in male C57BL/6 mouse model assessed as increase in caspase 3 expression at 10 mg/kg, po measured every other day for 3 weeks by IHC analysis; assay type: functional, organism-based
Procedure, shortened: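 Syngeneic model: 6-week-old male C57BL/6 mice given 3 × 10^5 LLC cells in 50 μL PBS subcutaneously in the flank. At day 7, mice were randomized to vehicle PO daily or 10 mg/kg PO every other day for 3 weeks. Caliper volume was taken every 2 days as ([…])/2, with tumor weight at end. Spleen size and weight were recorded. Ki67 and cleaved caspase-3 were scored by IHC (DAB, hematoxylin).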

[6] = tested on: HCT-116; assay: Cytotoxicity against human HCT-116 cells assessed as inhibition of cell growth incubated for 48 hrs by WST-1 assay; assay type: functional, cell-based; details: HCT-116, 48 h
[7] = tested on: A549; assay: Upregulation of CRT expression in human A549 cells by flow cytometry analysis; assay type: functional, cell-based
Procedure, shortened: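 A549 cells treated with compound; surface "eat-me" and "don't eat-me" signal proteins measured by flow cytometry; at least three independent experiments, mean ± SEM.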

[8] = target: T2, Phospholipase D1 (Homo sapiens) (UniProt Q13393); assay: Inhibition of wild type PLD1 (unknown origin) overexpressed in human A549 cells; assay type: cell-based
T2 sequence (whole entry): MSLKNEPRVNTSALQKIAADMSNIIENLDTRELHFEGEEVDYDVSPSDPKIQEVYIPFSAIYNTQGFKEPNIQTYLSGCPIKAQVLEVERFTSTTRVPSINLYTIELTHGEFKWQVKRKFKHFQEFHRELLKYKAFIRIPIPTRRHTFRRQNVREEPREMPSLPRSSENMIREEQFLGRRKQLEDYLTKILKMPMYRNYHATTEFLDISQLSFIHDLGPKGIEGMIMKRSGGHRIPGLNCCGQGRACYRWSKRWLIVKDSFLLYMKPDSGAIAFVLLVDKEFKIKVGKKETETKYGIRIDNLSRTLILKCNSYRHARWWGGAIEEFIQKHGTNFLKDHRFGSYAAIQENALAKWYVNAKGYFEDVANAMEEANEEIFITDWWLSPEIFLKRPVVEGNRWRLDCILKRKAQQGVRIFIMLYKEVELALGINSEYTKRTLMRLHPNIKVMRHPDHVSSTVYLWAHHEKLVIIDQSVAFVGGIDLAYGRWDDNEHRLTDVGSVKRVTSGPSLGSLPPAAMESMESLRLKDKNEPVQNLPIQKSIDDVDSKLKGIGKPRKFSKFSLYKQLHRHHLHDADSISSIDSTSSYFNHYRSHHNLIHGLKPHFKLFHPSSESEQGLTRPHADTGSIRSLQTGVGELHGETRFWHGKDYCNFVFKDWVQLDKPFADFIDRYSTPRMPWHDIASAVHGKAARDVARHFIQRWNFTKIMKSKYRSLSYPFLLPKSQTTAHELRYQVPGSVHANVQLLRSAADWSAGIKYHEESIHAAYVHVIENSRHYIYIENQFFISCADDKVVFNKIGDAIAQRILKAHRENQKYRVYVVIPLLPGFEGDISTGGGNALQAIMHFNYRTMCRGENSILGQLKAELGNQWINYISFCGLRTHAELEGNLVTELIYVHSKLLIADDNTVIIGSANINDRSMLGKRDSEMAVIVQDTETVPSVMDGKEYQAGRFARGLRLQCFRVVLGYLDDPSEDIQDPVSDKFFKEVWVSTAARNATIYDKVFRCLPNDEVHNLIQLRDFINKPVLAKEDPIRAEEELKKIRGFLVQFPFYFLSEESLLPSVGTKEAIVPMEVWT
Procedure, shortened: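 A549 cells transfected with wild-type PLD1, labeled with [3H] myristic acid; PLD activity as [3H] phosphatidylbutanol formed by transphosphatidylation with 1-butanol, expressed as percent of total lipid cpm in PtdBut; alternatively, cells treated 1 h and read by Amplex Red kit (ex 540/em 590 nm); at least three independent experiments.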

O=C(CCc1c[nH]c2ccccc12)Nc1cc(C(F)(F)F)cc(C(F)(F)F)c1
Activity [1]: Active
level, % of control [2]: 26.6%
Activity [3]: Active
inhibition [4]: Active
Activity [5]: Active
IC50 [6]: 29 µM
Activity [7]: Active
inhibition [8]: Active
